Source: ChEMBL document CHEMBL1136978, “Aryl urea derivatives of spiropiperidines as NPY Y5 receptor antagonists” (Bioorg Med Chem Lett, 2009)

Assays:
Assay type in all cases: ADME, organism-based
[1] = Oral bioavailability in rat at 3 mg/kg, iv and 10 mg/kg, po; conditions: in vivo
[2] = Plasma concentration in rat at 10 mg/kg, po after 2 hrs; parameters: dose 10 mg/kg, route oral
Method in brief: (§1)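 Single oral dose of 10 mg/kg to rats (n = 3). Plasma (µM), brain (nmol/g tissue) and CSF (µM) levels taken at 2 h post-dose.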

[3] = tested on: Brain; test: Drug level in rat brain at 10 mg/kg, po after 2 hrs measured per gram of tissue; parameters: dose 10 mg/kg, route oral; conditions: in vivo; method in brief: as §1
[4] = Drug level in rat cerebrospinal fluid at 10 mg/kg, po after 2 hrs; parameters: dose 10 mg/kg, route oral; conditions: read-out: Drug uptake; method in brief: as §1

| SMILES | bioavailability [1] [%] | concentration at 2 h [2] [nM] | Drug uptake [3] [nmol/g] | concentration at 2 h [4] [nM] |
| --- | --- | --- | --- | --- |
| O=C1NC2(CCN(C(=O)Nc3cnc(-c4ccccc4)cn3)CC2)c2ccccc21 | 8 | 360 | 0.029 | – |
| O=C1OC2(CCN(C(=O)Nc3cnc(-c4ccccc4)cn3)CC2)c2ccccc21 | 49 | 2980 | 2.92 | 100 |
| O=C1Cc2ccccc2C2(CCN(C(=O)Nc3cnc(-c4ccccc4)cn3)CC2)N1 | 3 | – | – | – |
| O=C1OC2(CCN(C(=O)Nc3ncc(-c4ccccc4)cn3)CC2)c2ccccc21 | – | 3860 | 0.26 | 130 |
| O=C1OC2(CCN(C(=O)Nc3cc(-c4ccc(Cl)cc4)no3)CC2)c2ccccc21 | – | 1420 | 1.09 | < 10 |
